UPR XBP1 act: activators of adaptive XBP1 UPR arm, primary screen, cell-based, CHO-XBP1 luciferase reporter, luminescence, uHTS; IRE1-XBP1 UPR activation; percent of tunicamycin response, DMSO as zero; 330,000 compounds, 0.33% hits; activation, % at 20 µM;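 active = versus positive control, 20 µM dose yields 30% or more activation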;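 also: 100% = tunicamycin at 10 µg/mL and 0% = DMSO only wells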
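Material: IRE1-XBP1 luciferase reporter CHO line / Quantity: one thousand reporter cells per well / Buffer or medium: F12 with 10% serum / Compound: 20 µM single concentration, DMSO 1% / Times: 6 h treatment, 37 °C / Detection: Steady-Glo luciferase glow luminescence, 10 min after reagent addition / Benchmarks: tunicamycin high, DMSO low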
CHOP UPR activ: activators of apoptotic CHOP UPR arm, primary screen, cell-based, CHO-CHOP luciferase reporter, luminescence, uHTS. UPR activation; percent of tunicamycin response over DMSO baseline. activation, % at 10 µM. 330,000 compounds, 0.34% hits;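 active = at 10 µM dose, activation of 40% or more, normalized to positive control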;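 also: 100% = tunicamycin at 10 µg/mL and 0% = DMSO alone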
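Dosing – one dose, 10 µM in 0.5% DMSO · System – CHO-CHOP cells, stable luciferase reporter of PERK-eIF2a-CHOP signalling · Input – 500 cells/well · Control set – tunicamycin 10 µg/mL final as positive, DMSO-only wells as negative · Timing – 6 h compound treatment, 37 °C · Measure – % activation vs tunicamycin · Technique – luminescence read with Steady-Glo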
GAA850 FXN act: FXN promoter activators, primary screen, cell-based, luciferase luminescence, HEK293 lucGAA850; AID 540364, 2011; 360,000 compounds, 0.56% hits; HEK293 lucGAA850 FXN promoter luciferase reporter, 24 h; percent of 10 µM SAHA response; activation, % at 6 µM;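 active = activation above the average of all compounds screened plus 3 SD, cutoff fixed separately per campaign, cut at about 7.5% in these data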;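 also: 0% = DMSO wells and 100% = 10 µM SAHA wells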
CHOP inh: inhibitors of CHOP promoter induction, primary screen, cell-based, unfolded protein response, luciferase reporter. 220,000 compounds, 3.8% hits. CHO-K1 CHOP-promoter luciferase, tunicamycin-induced, 15-18 h. inhibition, % at 10 µM. AID 2732, 2010;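 active = compounds that reduced the stress-induced luciferase reporter signal by more than about 70% of percent inhibition, limit read from the data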;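 also: 0% = tunicamycin plus vehicle and 100% = wells without tunicamycin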
The depositor's hits bear a star. The full list was thinned out, with hits kept by preference.

For COc1ccc(-c2cc(C(=O)NCc3ccc(Cl)cc3)no2)cc1OC the results were UPR XBP1 act 1.8, CHOP UPR activ 2.3, GAA850 FXN act 0.1 and CHOP inh 73.3*.
Screening CC(=O)NC(c1ccccc1)c1cc(Cl)c2cccnc2c1O (centres undefined) returned UPR XBP1 act 0.9, CHOP UPR activ 0.2 and GAA850 FXN act -4.0.
For Cc1ccc(-c2nc3ccccc3o2)cc1NC(=S)NC(=O)c1cc2ccccc2o1 the results were GAA850 FXN act 3.3 and CHOP inh 84.8*.
Screening CC1CC(C)CN(S(=O)(=O)c2ccc(C(=O)Nc3sccc3C(N)=O)cc2)C1 (centres undefined) returned UPR XBP1 act -1.4, CHOP UPR activ 0.4, GAA850 FXN act -0.7 and CHOP inh 87.3*.
`Cc1c(N2C(=O)/C(=C\c3ccccc3O)SC2=S)c(=O)n(-c2ccccc2)n1C` gave UPR XBP1 act -1.2, CHOP UPR activ -2.7, GAA850 FXN act 0.8 and CHOP inh 1.3.
Screening CCOC(=O)CSc1nnc2c3ccccc3n(C)c2n1 returned UPR XBP1 act 2.5, CHOP UPR activ 0.4 and GAA850 FXN act 0.2.
For COc1cc(NS(=O)(=O)c2ccc(Nc3nc(-c4ccccn4)cs3)cc2)nc(OC)n1 the results were UPR XBP1 act -4.0, CHOP UPR activ -1.5, GAA850 FXN act 4.4 and CHOP inh -18.0.
Cc1nc(NCc2ccccc2)[nH]c(=O)c1CCC(C)C was read as UPR XBP1 act -0.1, CHOP UPR activ 0.5, GAA850 FXN act -0.3 and CHOP inh 75.5*.
CCCCCC1CC(CC(=O)NC(=S)Nc2ccc([N+](=O)[O-])cc2)C(=O)O1 (centres undefined) was read as UPR XBP1 act -5.7, CHOP UPR activ -2.2, GAA850 FXN act 2.0 and CHOP inh 85.0*.
Screening CN1CCN(CCP(=O)(c2ccccc2)c2ccccc2)CC1 returned UPR XBP1 act -3.2, CHOP UPR activ -2.8, GAA850 FXN act -1.5 and CHOP inh 72.6*.
Screening Cc1csc(NC(=O)C(CC(C)C)NS(=O)(=O)c2ccc3c(c2)oc(=O)n3C)n1 (centres undefined) returned UPR XBP1 act 1.0, CHOP UPR activ 2.3, GAA850 FXN act -2.5 and CHOP inh 97.4*.
`CCOC(=O)c1c(C)[nH]c(C(=O)OCC(=O)Nc2ccc(OCC)cc2)c1C` gave UPR XBP1 act -1.8, CHOP UPR activ 5.2, GAA850 FXN act 1.6 and CHOP inh 19.5.
Cn1nc(C(C)(C)C)cc1C(=O)N1CCCCC1c1cc(C(=O)NCc2ccc(F)cc2)no1 (centres undefined) was read as GAA850 FXN act 0.6.
Screening O=C1NN(c2ccccc2)C(=O)/C1=C/c1cccs1 returned UPR XBP1 act 31.4*, CHOP UPR activ 27.6 and CHOP inh -18.7.
`CCCCNC(=O)CSc1nc2ccccc2c(=O)n1Cc1ccc2c(c1)OCO2` gave UPR XBP1 act -1.4, CHOP UPR activ -2.3, GAA850 FXN act 1.9 and CHOP inh 86.3*.
`O=C(NCc1ccc2c(c1)OCO2)c1ccc(CS(=O)(=O)c2cccc(C(F)(F)F)c2)o1` gave UPR XBP1 act -0.3, CHOP UPR activ 0.0, GAA850 FXN act 1.0 and CHOP inh 30.2.
For CCOC(=O)C1=C(COc2ccccc2)NC(=O)NC1c1cccc([N+](=O)[O-])c1 (centres undefined) the results were UPR XBP1 act -1.5, CHOP UPR activ 0.7 and GAA850 FXN act 0.3.
`O=C(Nc1cccc(C(F)(F)F)c1)c1ccc2sc([C@@H]3O[C@H](CO)[C@H](O)[C@H](O)[C@H]3O)nc2c1` gave GAA850 FXN act 0.4.
C(=N\Nc1nc(-c2ccccn2)nc2ccccc12)/c1ccccc1 was read as UPR XBP1 act 12.8, CHOP UPR activ 527.4* and CHOP inh 87.9*.
For CC1CCCC(NC(=O)c2cn(C)c3ccc(S(=O)(=O)N4CCCC4)cc3c2=O)C1C (centres undefined) the results were UPR XBP1 act -0.3, CHOP UPR activ -0.8 and CHOP inh 80.3*.
For COc1cc(-c2nnc(-c3cccs3)o2)cc(OC)c1OC the results were UPR XBP1 act 7.0, CHOP UPR activ 4.7, GAA850 FXN act 2.4 and CHOP inh -3.2.
`COc1ccc2ccccc2c1C(O)c1nccn1C` (centres undefined) gave UPR XBP1 act 1.9, CHOP UPR activ 0.8, GAA850 FXN act -1.5 and CHOP inh 83.6*.
Screening CC1(C(=O)NS(=O)(=O)C2CC2)CCN(C(=O)CSc2ccccc2)C1 (centres undefined) returned GAA850 FXN act 1.0.
`CCc1ccc(NC(=O)Cn2c(=O)n(CCCC(=O)NCc3ccco3)c(=O)c3ccccc32)cc1` gave UPR XBP1 act -1.6, CHOP UPR activ 1.4, GAA850 FXN act -0.9 and CHOP inh 76.2*.
Screening c1csc(-c2ccc3ccccc3n2)c1 returned UPR XBP1 act 5.5, CHOP UPR activ 2.8, GAA850 FXN act 0.9 and CHOP inh -8.2.
For O=S(=O)(c1ccccc1)n1cc(-c2cccc3nccn23)c2ccccc21 the results were GAA850 FXN act 2.9.
Screening CN1/C(=C\C(=O)COC(=O)c2ccc(O)cc2)C(C)(C)c2ccccc21 returned UPR XBP1 act -3.8, CHOP UPR activ 0.1, GAA850 FXN act 2.5 and CHOP inh 1.8.
For Cc1nnc(SCc2nc(N)nc(Nc3ccccc3)n2)s1 the results were UPR XBP1 act 2.0, CHOP UPR activ 0.1, GAA850 FXN act 4.5 and CHOP inh -0.9.
O=C(NCc1ccccc1Cl)c1csc([C@@H]2O[C@H](CO)[C@H](O)[C@H](O)[C@H]2O)n1 was read as GAA850 FXN act -0.6.
Screening CCOc1ccc(-c2csc(/C(C#N)=C\c3ccc(O)c([N+](=O)[O-])c3)n2)cc1 returned UPR XBP1 act 2.9, CHOP UPR activ 6.1, GAA850 FXN act -1.2 and CHOP inh 93.7*.
`Cc1c(C(=O)Nc2ccccc2[N+](=O)[O-])csc1-c1ccccc1` gave UPR XBP1 act -0.4, CHOP UPR activ 4.0, GAA850 FXN act 4.0 and CHOP inh 30.3.
CCc1nc2c(OCc3c(C)noc3C)cccn2c1N(C)C(=O)c1ccccc1F was read as GAA850 FXN act 0.8.
`Oc1ccc(-c2csc(Nc3ncccn3)n2)c(O)c1` gave UPR XBP1 act -2.5, CHOP UPR activ 3.8, GAA850 FXN act 3.1 and CHOP inh 93.5*.
Screening COc1ccc2c(c1)Cc1sc(NC(=O)c3cccs3)nc1-2 returned UPR XBP1 act -1.2, CHOP UPR activ 4.7, GAA850 FXN act 2.6 and CHOP inh 73.6*.
Screening c1ccc(CC2CCN(c3ncnc4sccc34)CC2)cc1 returned GAA850 FXN act -4.7 and CHOP inh 73.7*.
